Bioassay records as filed in PubChem.
Sampled rows, rich in hits. Any-hit rate of the full collection: about 0.94%.
NPR2 activator – GC-B (human) receptor activation | 0.11% of 370,000 active | P20594 | activation, % at 10 µM | HEK293-GC-B cells, CNP EC30, cGMP TR-FRET; 0% at EC30 CNP, 100% saturating CNP;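 active = activation at 10 µM reaching about 35% in either raw or pattern-adjusted values, limit read from the data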
Arr AP2 block – human beta-arrestin and AP2 interaction inhibition; FITC-arrestin peptide / GST-AP2 beads, flow cytometry; AP2 beta2 appendage carries R879A mutation; inhibition, % at 10 µM; 0.31% of 340,000 active; AID 504490;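 active = inhibition above a set limit, near 3 SD of compounds lacking own fluorescence, cut at about 54% in these data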;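 note: plate controls were DMSO wells for no effect and 5 µM unlabelled arrestin peptide for full effect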
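test system = AP2 appendage R879A on GSH beads | buffer or medium = PBS plus Tween 20 (0.05%) and BSA (0.1%) | incubation = 12 min plus 1 h, RT | detection = bead flow cytometry, FITC channel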
GalR3 antagonist – human GalR3 antagonism | O60755 | HEK293 GalR3-CNG cAMP membrane potential fluorescence; galR3 body fused to GalR1 C-terminus | inhibition, % at 3 µM | 0.44% of 360,000 active;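 active = inhibition above the screen-wide average plus 3 SD, cut at about 13% in these data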;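 note: forskolin and galanin both at EC90 stimulate the cells; cAMP rise reported by CNG channel membrane potential dye signal; 0% = forskolin plus galanin with DMSO and 100% = forskolin alone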
Target sequence (O60755 1-299 limits assumed): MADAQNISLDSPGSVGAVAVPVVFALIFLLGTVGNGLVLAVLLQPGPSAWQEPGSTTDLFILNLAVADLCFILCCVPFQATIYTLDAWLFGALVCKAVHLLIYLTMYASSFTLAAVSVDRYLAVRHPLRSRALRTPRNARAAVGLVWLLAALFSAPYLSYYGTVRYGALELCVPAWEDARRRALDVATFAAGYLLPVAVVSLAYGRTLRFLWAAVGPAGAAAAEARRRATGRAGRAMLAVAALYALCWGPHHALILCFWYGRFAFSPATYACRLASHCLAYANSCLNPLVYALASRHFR
NPR1 activator – GC-A (human) enzyme activation. activation, % at 10 µM. 0.14% of 370,000 active. P16066. AID 1671463. HEK293 GC-A cells, cGMP TR-FRET, EC30 ANP; 0% at EC30 ANP, 100% saturating ANP; in the data active = activation above about 40%
Arr AP2 CP1 – blocks beta-arrestin peptide binding to human AP2; shares compounds with Arr AP2 block; inhibition, % at 10 µM; 2% of 1,300 active; AID 504908; GST-AP2 beads, FITC arrestin peptide binding, flow cytometry; GST-fused beta2-adaptin appendage, R879A mutant;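 active = inhibition above a set limit, roughly 3 SD of non-fluorescent compound noise, cut at about 38% in these data; inactive = inhibition at or below that limit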;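 note: loss of bead fluorescence from 50 nM FITC arrestin peptide bound to appendage; 0% = negative control wells and 100% = excess unlabelled arrestin peptide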
GST-FITC bead – GST-GSH bead binding interference, counter-screen; shares compounds with Arr AP2 block; GST-fluorescein binding to GSH beads, fluorescence; inhibition, % at 10 µM; 2% of 1,300 active; AID 588338;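 active = inhibition above 50%, about 3 SD of the inhibition seen with non-fluorescent compounds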;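 note: fluorescein maleimide labelled GST captured on 4 micron glutathione beads; higher means more loss of bead fluorescence from quenching or blocked binding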
An asterisk follows results filed as active; . = not tested or not shown.

SMILES	NPR2 activator	Arr AP2 block	GalR3 antagonist	NPR1 activator	Arr AP2 CP1	GST-FITC bead
COc1ccccc1N1CCN(CC(=O)c2ccc(F)cc2)CC1	3.1	-14.1	-8.6	1.5	.	.
CC[C@H](C)[C@H]1CNC(=O)C(=O)N1CC1CCN(CC(C)C)CC1	11.4	.	-7.5	1.3	.	.
CCN(CC)C(=O)Cn1cc(/C=C(\C#N)C(=O)NC2CC2)c2ccccc21	1.2	61.0*	-7.6	-1.4	7.7	-6.3
O=C(Nc1ccccc1[N+](=O)[O-])C1COc2ccccc2O1 (centres undefined)	-6.8	55.8*	-9.9	3.8	0.1	-5.8
CCCCCc1ccc(-c2n[nH]c(=O)c3ccccc23)cc1	2.4	.	.	0.6	.	.
CC(C)Cn1c(N)c(C(=O)COC(=O)c2ccc(F)cc2)c(=O)n(C)c1=O	-5.7	13.3	-4.6	9.2	2.6	-7.3
COc1ccc2c(c1)N=C(c1[nH]c3ccccc3c1CCN1C(=O)c3ccccc3C1=O)[C@]2(O)CCN1C(=O)c2ccccc2C1=O	1.6	.	.	-6.5	.	.
CCOc1ccc(NC(=O)Nc2cnccn2)cc1	4.2	5.5	-7.4	-4.8	-2.0	-7.2
CCc1ccc2[nH]c(=O)c(CN(CCN(CC)CC)C(=O)NC3CCCCC3)cc2c1	3.0	76.1*	-7.9	-5.3	8.3	-6.7
Cc1ccc(OCc2nnc(SCC(=O)Nc3ccc4c(c3)OCO4)n2Cc2ccco2)cc1	-9.0	.	.	-4.5	.	.
CCn1nc(NS(=O)(=O)c2ccccc2)c2cc3cc(C)ccc3nc21	-2.3	62.4*	1.2	-1.2	2.9	1.6
C[C@@H]1NS(=O)(=O)c2c(F)cccc2O[C@@H]1c1ccccc1	-2.1	.	-5.1	2.3	.	.
COC(=O)[C@]12C[C@H](CC(=O)NCc3ccc(OC)c(OC)c3)C(=O)N(CCc3ccc(OC)c(OC)c3)C1=C[C@H](COCc1ccccc1)O[C@@H]2C	4.8	.	.	2.7	.	.
Cc1ccc(-c2nc3ncccn3c2Nc2ccc3c(c2)OCCO3)o1	6.7	14.2	-2.3	10.1	.	.
COC(=O)C1=C(C)N(C)C(=NCc2ccccc2)NC1c1ccccc1 (centres undefined)	-8.0	.	-5.2	-11.0	.	.
COC1OC2COC(c3ccccc3)OC2C(NC(C)=O)C1OC(C)=O (centres undefined)	0.2	.	5.9	2.6	.	.
CCOc1ccc(NC(=S)N2CCN(S(=O)(=O)c3ccccc3)CC2)cc1	-3.0	57.7*	-4.7	1.9	-15.0	-8.1
COC(=O)c1[nH]c2cc(OC)ccc2c1NC(=O)c1c(F)cccc1F	-0.7	-9.7	-5.2	-3.5	.	.
Cc1nc(C(=O)O)nn1-c1ccc([N+](=O)[O-])cc1	1.9	17.5	-3.4	3.6	.	.
C[C@@H]1ON(C)[C@H]2C[C@H]3c4[nH]c5c(-c6ccccc6F)cccc5c4CCN3C(=O)[C@@H]12	0.8	.	-6.7	-2.5	.	.
CCOC(=O)c1cc(-c2csc(-c3cccc(Cl)c3)n2)on1	0.5	9.1	-0.8	19.4	.	.
O=C(NCc1ccco1)O[C@H]1CC[C@@]23CCCN2C(=O)CCC[C@H]3C1	-2.7	.	.	-1.2	.	.
C[C@H](CO)N1C[C@H](C)[C@@H](CN(C)C(=O)Nc2ccccc2)OCc2cn(nn2)CCCC1=O	3.5	.	-2.7	5.5	.	.
COc1ccc(N2CCCC2)c(NC(=O)c2ccc(Br)o2)c1	2.7	64.5*	-3.0	-10.8	19.4	-5.6
CCOC(=O)Cn1c(=NC(=O)c2cc(-c3cccs3)nc3ccccc23)sc2cc(S(N)(=O)=O)ccc21	-2.8	14.7	-4.5	-3.9	.	.
O=C(NC1CCCCN(Cc2cccc(C(F)(F)F)c2)C1=O)c1ccc(Cl)cc1 (centres undefined)	4.7	.	.	7.7	.	.
COc1ccc(CN2CC(=O)N(c3ccc(Cl)cc3)C2=S)cc1OC	3.9	31.5	-8.7	1.8	.	.
COc1ccc(-c2ccc3oc(-c4ccc(OC)cc4)c(-c4ccc(OC)cc4)c3c2)cc1	2.7	-2.8	-6.5	2.6	.	.
